Source: ChEMBL document CHEMBL1932936, “Oxidative folding of lysozyme with aromatic dithiols, and aliphatic and aromatic monothiols” (Bioorg Med Chem, 2012)
Values after ≈ are worked out from the molar mass of the structure shown. One block for each compound: values may come before it.

What was measured:
[1] = Dissociation constant, pKa of the compound; assay type: physicochemical
[2] = molecular target: Lysozyme C (Gallus gallus) (UniProt P00698); assay: Renaturation of 0.1 mg/mL reduced hen egg white lysozyme assessed as maximum enzyme activity at 0.25 mM at pH 8 by Micrococcus lysodeikticus lysis-based enzyme assay in presence of 0.2 mM GSSG; design: scale not given: the % may be the effect or the level left
Sequence of Lysozyme C (Gallus gallus) (P00698 whole entry): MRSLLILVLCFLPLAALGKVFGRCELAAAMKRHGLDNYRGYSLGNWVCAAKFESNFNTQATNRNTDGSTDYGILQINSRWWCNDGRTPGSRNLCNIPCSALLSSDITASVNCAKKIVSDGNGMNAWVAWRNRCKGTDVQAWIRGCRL
Procedure, shortened: (§1)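 Reduced lysozyme (10 mg/mL) diluted 100-fold into deoxygenated renaturation buffer: 0.1 M bis tris propane–HCl (pH 7.0) or 0.1 M Tris–HCl (pH 8.0), 1 mM EDTA, 0.5 M Gdn HCl, thiol plus GSSG. Mixed by vortexing for 15 s, held at 25 °C. 20 µL aliquots taken at set times and assayed for recovery of enzymatic activity.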

[3] = molecular target: Lysozyme C (Gallus gallus) (UniProt P00698); assay: Renaturation of 0.1 mg/mL reduced hen egg white lysozyme assessed as maximum enzyme activity at 1 mM at pH 8 by Micrococcus lysodeikticus lysis-based enzyme assay in presence of 0.2 mM GSSG; design: scale not given: the % may be the effect or the level left; procedure, shortened: as §1
[4] = Solubility of the compound at pH 8; assay type: physicochemical; conditions: buffer
[5] = molecular target: Lysozyme C (Gallus gallus) (UniProt P00698); assay: Renaturation of 0.1 mg/mL reduced hen egg white lysozyme assessed as apparent rate of renaturation at 0.25 mM at pH 8 by Micrococcus lysodeikticus lysis-based enzyme assay in presence of 0.2 mM GSSG; procedure, shortened: as §1
[6] = molecular target: Lysozyme C (Gallus gallus) (UniProt P00698); assay: Renaturation of 0.1 mg/mL reduced hen egg white lysozyme assessed as apparent rate of renaturation at 1 mM at pH 8 by Micrococcus lysodeikticus lysis-based enzyme assay in presence of 0.2 mM GSSG; procedure, shortened: as §1
[7] = molecular target: Lysozyme C (Gallus gallus) (UniProt P00698); assay: Renaturation of 0.1 mg/mL reduced hen egg white lysozyme assessed as apparent rate of renaturation at 0.5 mM at pH 7 by Micrococcus lysodeikticus lysis-based enzyme assay in presence of 0.2 mM GSSG; procedure, shortened: as §1
[8] = molecular target: Lysozyme C (Gallus gallus) (UniProt P00698); assay: Renaturation of 0.1 mg/mL reduced hen egg white lysozyme assessed as maximum enzyme activity at 0.5 mM at pH 7 by Micrococcus lysodeikticus lysis-based enzyme assay in presence of 0.2 mM GSSG; design: scale not given: the % may be the effect or the level left; procedure, shortened: as §1
[9] = molecular target: Lysozyme C (Gallus gallus) (UniProt P00698); assay: Renaturation of 0.1 mg/mL reduced hen egg white lysozyme assessed as maximum enzyme activity at 3 mM at pH 7 by Micrococcus lysodeikticus lysis-based enzyme assay in presence of 0.2 mM GSSG; design: scale not given: the % may be the effect or the level left; procedure, shortened: as §1
[10] = molecular target: Lysozyme C (Gallus gallus) (UniProt P00698); assay: Renaturation of 0.1 mg/mL reduced hen egg white lysozyme assessed as maximum enzyme activity at 0.5 mM at pH 8 by Micrococcus lysodeikticus lysis-based enzyme assay in presence of 0.2 mM GSSG; design: scale not given: the % may be the effect or the level left; procedure, shortened: as §1
[11] = molecular target: Lysozyme C (Gallus gallus) (UniProt P00698); assay: Renaturation of 0.1 mg/mL reduced hen egg white lysozyme assessed as maximum enzyme activity at 3 mM at pH 8 by Micrococcus lysodeikticus lysis-based enzyme assay in presence of 0.2 mM GSSG; design: scale not given: the % may be the effect or the level left; procedure, shortened: as §1
[12] = molecular target: Lysozyme C (Gallus gallus) (UniProt P00698); assay: Renaturation of 0.1 mg/mL reduced hen egg white lysozyme assessed as apparent rate of renaturation at 3 mM at pH 7 by Micrococcus lysodeikticus lysis-based enzyme assay in presence of 0.2 mM GSSG; procedure, shortened: as §1
[13] = molecular target: Lysozyme C (Gallus gallus) (UniProt P00698); assay: Renaturation of 0.1 mg/mL reduced hen egg white lysozyme assessed as apparent rate of renaturation at 0.5 mM at pH 8 by Micrococcus lysodeikticus lysis-based enzyme assay in presence of 0.2 mM GSSG; procedure, shortened: as §1
[14] = molecular target: Lysozyme C (Gallus gallus) (UniProt P00698); assay: Renaturation of 0.1 mg/mL reduced hen egg white lysozyme assessed as apparent rate of renaturation at 3 mM at pH 8 by Micrococcus lysodeikticus lysis-based enzyme assay in presence of 0.2 mM GSSG; procedure, shortened: as §1
[15] = molecular target: Lysozyme C (Gallus gallus) (UniProt P00698); assay: Renaturation of 1 mg/mL reduced hen egg white lysozyme assessed as maximum enzyme activity at 20 mM at pH 8 by Micrococcus lysodeikticus lysis-based enzyme assay in presence of 1 mM GSSG; design: scale not given: the % may be the effect or the level left
Procedure, shortened: (§2)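 Reduced lysozyme was dissolved in 0.1 M acetic acid with 6 M Gdn HCl (pH 2.5), brought to pH 7.0 or 8.0 with KOH, and set to 10 mg/mL by A280. It was then diluted 10-fold into deoxygenated buffer: 0.1 M bis tris propane–HCl or Tris–HCl, 1.25 M Gdn HCl, 1 mM EDTA, thiol plus GSSG. Final protein was 1 mg/mL, final Gdn HCl 1.7 M, 25 °C. Aliquots taken at intervals and assayed for activity. Errors are standard deviations.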

[16] = molecular target: Lysozyme C (Gallus gallus) (UniProt P00698); assay: Renaturation of 1 mg/mL reduced hen egg white lysozyme assessed as maximum enzyme activity at 10 mM at pH 8 by Micrococcus lysodeikticus lysis-based enzyme assay in presence of 1 mM GSSG; design: scale not given: the % may be the effect or the level left; procedure, shortened: as §2
[17] = Solubility of the compound in water; assay type: physicochemical; conditions: buffer
[18] = molecular target: Lysozyme C (Gallus gallus) (UniProt P00698); assay: Renaturation of 1 mg/mL reduced hen egg white lysozyme assessed as apparent rate of renaturation at 10 mM at pH 7 by Micrococcus lysodeikticus lysis-based enzyme assay in presence of 1 mM GSSG; procedure, shortened: as §2
[19] = molecular target: Lysozyme C (Gallus gallus) (UniProt P00698); assay: Renaturation of 1 mg/mL reduced hen egg white lysozyme assessed as apparent rate of renaturation at 10 mM at pH 7 by Micrococcus lysodeikticus lysis-based enzyme assay in presence of 0.5 mM GSSG; procedure, shortened: as §2
[20] = molecular target: Lysozyme C (Gallus gallus) (UniProt P00698); assay: Renaturation of 1 mg/mL reduced hen egg white lysozyme assessed as apparent rate of renaturation at 20 mM at pH 8 by Micrococcus lysodeikticus lysis-based enzyme assay in presence of 1 mM GSSG; procedure, shortened: as §2
[21] = molecular target: Lysozyme C (Gallus gallus) (UniProt P00698); assay: Renaturation of 1 mg/mL reduced hen egg white lysozyme assessed as apparent rate of renaturation at 10 mM at pH 8 by Micrococcus lysodeikticus lysis-based enzyme assay in presence of 1 mM GSSG; procedure, shortened: as §2
[22] = molecular target: Lysozyme C (Gallus gallus) (UniProt P00698); assay: Renaturation of 1 mg/mL reduced hen egg white lysozyme assessed as maximum enzyme activity at 10 mM at pH 7 by Micrococcus lysodeikticus lysis-based enzyme assay in presence of 1 mM GSSG; design: scale not given: the % may be the effect or the level left; procedure, shortened: as §2
[23] = molecular target: Lysozyme C (Gallus gallus) (UniProt P00698); assay: Renaturation of 1 mg/mL reduced hen egg white lysozyme assessed as maximum enzyme activity at 10 mM at pH 7 by Micrococcus lysodeikticus lysis-based enzyme assay in presence of 0.5 mM GSSG; design: scale not given: the % may be the effect or the level left; procedure, shortened: as §2
[24] = molecular target: Lysozyme C (Gallus gallus) (UniProt P00698); assay: Renaturation of 0.1 mg/mL reduced hen egg white lysozyme assessed as maximum enzyme activity at 2 mM at pH 7 by Micrococcus lysodeikticus lysis-based enzyme assay in presence of 0.2 mM GSSG; design: scale not given: the % may be the effect or the level left; procedure, shortened: as §1
[25] = molecular target: Lysozyme C (Gallus gallus) (UniProt P00698); assay: Renaturation of 0.1 mg/mL reduced hen egg white lysozyme assessed as maximum enzyme activity at 2 mM at pH 8 by Micrococcus lysodeikticus lysis-based enzyme assay in presence of 0.2 mM GSSG; design: scale not given: the % may be the effect or the level left; procedure, shortened: as §1
[26] = Solubility of the compound at pH 7; assay type: physicochemical; conditions: buffer
[27] = molecular target: Lysozyme C (Gallus gallus) (UniProt P00698); assay: Renaturation of 0.1 mg/mL reduced hen egg white lysozyme assessed as apparent rate of renaturation at 2 mM at pH 7 by Micrococcus lysodeikticus lysis-based enzyme assay in presence of 0.2 mM GSSG; procedure, shortened: as §1
[28] = molecular target: Lysozyme C (Gallus gallus) (UniProt P00698); assay: Renaturation of 0.1 mg/mL reduced hen egg white lysozyme assessed as apparent rate of renaturation at 2 mM at pH 8 by Micrococcus lysodeikticus lysis-based enzyme assay in presence of 0.2 mM GSSG; procedure, shortened: as §1
[29] = molecular target: Lysozyme C (Gallus gallus) (UniProt P00698); assay: Renaturation of 1 mg/mL reduced hen egg white lysozyme assessed as maximum enzyme activity at 40 mM at pH 8 by Micrococcus lysodeikticus lysis-based enzyme assay in presence of 1 mM GSSG; design: scale not given: the % may be the effect or the level left
Procedure, shortened: (§3)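 Reduced lysozyme prepared in 0.1 M acetic acid with 6 M Gdn HCl, pH 2.5, then neutralised to pH 7.0 or 8.0 with KOH and set to 10 mg/mL. Diluted 10-fold into deoxygenated buffer: 0.1 M bis tris propane–HCl (pH 7.0) or Tris–HCl (pH 8.0), 1 mM EDTA, thiol plus GSSG. Final 1 mg/mL protein, 1.7 M Gdn HCl, 25 °C. Aliquots taken over time, diluted and assayed for activity.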

[30] = molecular target: Lysozyme C (Gallus gallus) (UniProt P00698); assay: Renaturation of 1 mg/mL reduced hen egg white lysozyme assessed as apparent rate of renaturation at 20 mM at pH 7 by Micrococcus lysodeikticus lysis-based enzyme assay in presence of 1 mM GSSG; procedure, shortened: as §2
[31] = molecular target: Lysozyme C (Gallus gallus) (UniProt P00698); assay: Renaturation of 1 mg/mL reduced hen egg white lysozyme assessed as apparent rate of renaturation at 40 mM at pH 8 by Micrococcus lysodeikticus lysis-based enzyme assay in presence of 1 mM GSSG; procedure, shortened: as §3
[32] = molecular target: Lysozyme C (Gallus gallus) (UniProt P00698); assay: Renaturation of 1 mg/mL reduced hen egg white lysozyme assessed as maximum enzyme activity at 20 mM at pH 7 by Micrococcus lysodeikticus lysis-based enzyme assay in presence of 1 mM GSSG; design: scale not given: the % may be the effect or the level left; procedure, shortened: as §2
[33] = molecular target: Lysozyme C (Gallus gallus) (UniProt P00698); assay: Renaturation of 1 mg/mL reduced hen egg white lysozyme assessed as maximum enzyme activity at 40 mM at pH 7 by Micrococcus lysodeikticus lysis-based enzyme assay in presence of 1 mM GSSG; design: scale not given: the % may be the effect or the level left; procedure, shortened: as §3
[34] = molecular target: Lysozyme C (Gallus gallus) (UniProt P00698); assay: Renaturation of 1 mg/mL reduced hen egg white lysozyme assessed as apparent rate of renaturation at 40 mM at pH 7 by Micrococcus lysodeikticus lysis-based enzyme assay in presence of 1 mM GSSG; procedure, shortened: as §3

- Activity [2]: 68%
- Activity [3]: 2%
- solubility [4]: 2000 µM (≈ 541 µg/mL)
- Activity [5]: 0.028 min⁻¹
- Activity [6]: 0.012 min⁻¹
SMILES: O=C(OCCOCCOCCS)c1ccccc1

- Activity [7]: 0.025 min⁻¹
- Activity [8]: 57%
- Activity [9]: 23%
- Activity [10]: 63%
- Activity [11]: 16%
- Activity [12]: 0.02 min⁻¹
- Activity [13]: 0.076 min⁻¹
- Activity [14]: 0.1 min⁻¹
SMILES: O=C(OCCOCCOCCS)c1ccc(S)cc1

- Activity [7]: 0.013 min⁻¹
- Activity [8]: 55%
- Activity [24]: 19%
- Activity [10]: 58%
- Activity [25]: 62%
- solubility [26]: 4000 µM (≈ 1210 µg/mL)
- Activity [27]: 0.001 min⁻¹
- Activity [13]: 0.041 min⁻¹
- Activity [28]: 0.009 min⁻¹
SMILES: O=C(OCCOCCOCCS)c1ccccc1S

- Activity [7]: 0.008 min⁻¹
- Activity [8]: 85%
- Activity [9]: 2%
- Activity [10]: 76%
- Activity [11]: 27%
- Activity [12]: 0.01 min⁻¹
- Activity [13]: 0.061 min⁻¹
- Activity [14]: 0.023 min⁻¹
SMILES: O=C(OCCOCCOCCOCCS)c1ccccc1S

- Activity [7]: 0.038 min⁻¹
- Activity [8]: 39%
- Activity [9]: 36%
- Activity [10]: 73%
- Activity [11]: 43%
- Activity [12]: 0.045 min⁻¹
- Activity [13]: 0.087 min⁻¹
- Activity [14]: 0.072 min⁻¹
SMILES: O=C(OCCOCCOCCOCCS)c1ccc(S)cc1

- Activity [10]: 53%
- Activity [11]: 9%
- Activity [13]: 0.072 min⁻¹
- Activity [14]: 0.08 min⁻¹
SMILES: O=C(OCCOCCS)c1ccc(S)cc1

The remaining lines, values behind:

SMILES: OCCS [2-MERCAPTOETHANOL]
- pKa [1]: 9.6

SMILES: C[N+](C)(CCCCCC[N+](C)(C)Cc1ccc(S)cc1)Cc1ccc(S)cc1.[Br-].[Br-]
- Activity [15]: 49%
- Activity [16]: 78%
- solubility [17]: soluble
- Activity [18]: 0.011 min⁻¹
- Activity [19]: 0.013 min⁻¹
- Activity [20]: 0.017 min⁻¹
- Activity [21]: 0.016 min⁻¹
- Activity [22]: 74%
- Activity [23]: 70%

SMILES: C[N+](C)(CCC[N+](C)(C)Cc1ccc(S)cc1)Cc1ccc(S)cc1.[Br-].[Br-]
- Activity [15]: 88%
- Activity [29]: 77%
- solubility [17]: soluble
- Activity [18]: 0.012 min⁻¹
- Activity [30]: 0.015 min⁻¹
- Activity [20]: 0.022 min⁻¹
- Activity [31]: 0.023 min⁻¹
- Activity [22]: 83%
- Activity [32]: 86%

SMILES: C[N+](C)(C)Cc1ccc(S)cc1
- Activity [33]: 82%
- Activity [29]: 81%
- Activity [34]: 0.017 min⁻¹
- Activity [31]: 0.018 min⁻¹

SMILES: N[C@@H](CS)C(=O)O [CYSTEINE]
- pKa [1]: 8.7
